ChEMBL document CHEMBL1275556, “High prevalence of plasmid-mediated quinolone resistance genes qnr and aac(6')-Ib-cr in clinical isolates of Enterobacteriaceae from nine teaching hospitals in China” (2008)
In brackets after ≈: the same amount, converted by molar mass.

What was measured:
Citrobacter freundii [1] = test: Antimicrobial activity against aac(6')-Ib-cr-positive Citrobacter freundii JN1T by agar dilution method; assay type: functional
How it was run: (§1)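 MICs were determined by the CLSI agar dilution method (M7-A7) and interpreted against CLSI M100-S17 breakpoints.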

Citrobacter freundii [2] = test: Antimicrobial activity against aac(6')-Ib-cr-positive Citrobacter freundii JS33 harboring GyrA T83I mutant, wild-type ParC, GyrB, qnrA and qnrB genes by agar dilution method; assay type: functional; how it was run: as §1
Enterobacter cloacae [3] = test: Antimicrobial activity against aac(6')-Ib-cr-negative Enterobacter cloacae FJ67 harboring […] and qnrS genes by agar dilution method; assay type: functional
Citrobacter freundii [4] = test: Antimicrobial activity against aac(6')-Ib-cr-positive Citrobacter freundii TJ15 harboring GyrA T83I, ParC S80I mutant, wild-type GyrB, qnrB genes by agar dilution method; assay type: functional; how it was run: as §1
Enterobacter cloacae [5] = test: Antimicrobial activity against aac(6')-Ib-cr-positive Enterobacter cloacae FJ63T harboring qnrS gene by agar dilution method; assay type: functional
Klebsiella pneumoniae [6] = test: Antimicrobial activity against aac(6')-Ib-cr-positive Klebsiella pneumoniae SY26T harboring wild-type GyrA, ParC, GyrB and qnrB genes by agar dilution method; assay type: functional
How it was run: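 Transconjugants were made by conjugating a qnr/aac(6')-Ib-cr donor with azide-resistant E. coli J53. MICs were read by CLSI agar dilution (M7-A7) and interpreted per M100-S17.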

Klebsiella pneumoniae [7] = test: Antimicrobial activity against aac(6')-Ib-cr-positive Klebsiella pneumoniae WH99 harboring wild-type GyrA, ParC, GyrB and qnrB genes by agar dilution method; assay type: functional
How it was run: (§2)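 MICs were determined on clinical isolates by CLSI agar dilution (M7-A7) and interpreted against CLSI M100-S17 breakpoints.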

Klebsiella pneumoniae [8] = test: Antimicrobial activity against aac(6')-Ib-cr-positive Klebsiella pneumoniae GZ40 harboring GyrA S83I, ParC S80I mutant, wild-type GyrB and qnrB genes by agar dilution method; assay type: functional; how it was run: as §1
Citrobacter freundii [9] = test: Antimicrobial activity against aac(6')-Ib-cr-positive Citrobacter freundii PU55T harboring wild-type GyrA, ParC, GyrB and qnrA genes by agar dilution method
Enterobacter cloacae [10] = test: Antimicrobial activity against aac(6')-Ib-cr-negative Enterobacter cloacae SH39 harboring GyrA S83I, ParC S80I mutant, wild-type GyrB and qnrA genes by agar dilution method; assay type: functional
Citrobacter freundii [11] = test: Antimicrobial activity against aac(6')-Ib-cr-positive Citrobacter freundii TJ15T harboring wild-type GyrA, ParC, GyrB genes by agar dilution method; assay type: functional; how it was run: as §1
Escherichia coli [12] = test: Antimicrobial activity against aac(6')-Ib-cr-negative Escherichia coli PU12 harboring GyrA S83L mutant, wild-type GyrB, ParC and qnrS genes by agar dilution method; assay type: functional; how it was run: as §1
Escherichia coli [13] = test: Antimicrobial activity against aac(6')-Ib-cr-positive Escherichia coli FJ3 harboring GyrA S83L, ParC S80R mutant, wild-type GyrB and qnrB genes by agar dilution method; assay type: functional; how it was run: as §1
Escherichia coli [14] = test: Antimicrobial activity against Escherichia coli J53 harboring wild-type GyrA, ParC, GyrB genes by agar dilution method
Enterobacter cloacae [15] = test: Antimicrobial activity against aac(6')-Ib-cr-negative Enterobacter cloacae FJ61T harboring qnrS gene by agar dilution method; assay type: functional
Citrobacter freundii [16] = test: Antimicrobial activity against aac(6')-Ib-cr-positive Citrobacter freundii PU55 harboring GyrA T83I, ParC S80I mutant, wild-type GyrB, qnrA genes by agar dilution method; assay type: functional; how it was run: as §1
Enterobacter cloacae [17] = test: Antimicrobial activity against aac(6')-Ib-cr-negative Enterobacter cloacae WH42 harboring wild-type GyrA, ParC, GyrB and qnrA genes by agar dilution method; assay type: functional
Citrobacter freundii [18] = test: Antimicrobial activity against aac(6')-Ib-cr-negative Citrobacter freundii JN64 harboring GyrA T83I, wild-type ParC, GyrB and qnrA genes by agar dilution method; assay type: functional; how it was run: as §1
Enterobacter cloacae [19] = test: Antimicrobial activity against aac(6')-Ib-cr-negative Enterobacter cloacae FJ61 harboring GyrA S83I, GyrA D87A, ParC S80I mutant, wild-type GyrB and qnrS genes by agar dilution method; assay type: functional
Klebsiella pneumoniae [20] = test: Antimicrobial activity against aac(6')-Ib-cr-positive Klebsiella pneumoniae SY26 harboring GyrA S83I, ParC S80I mutant, wild-type GyrB and qnrB genes by agar dilution method; assay type: functional; how it was run: as §2
Citrobacter freundii [21] = test: Antimicrobial activity against aac(6')-Ib-cr-positive Citrobacter freundii JS33T harboring qnrA gene by agar dilution method; assay type: functional; how it was run: as §1
Citrobacter freundii [22] = test: Antimicrobial activity against aac(6')-Ib-cr-negative Citrobacter freundii JN64T harboring qnrA gene by agar dilution method; assay type: functional; how it was run: as §1
Enterobacter cloacae [23] = test: Antimicrobial activity against aac(6')-Ib-cr-negative Enterobacter cloacae GZ47 harboring qnrB and qnrS genes by agar dilution method; assay type: functional
Klebsiella pneumoniae [24] = test: Antimicrobial activity against aac(6')-Ib-cr-positive Klebsiella pneumoniae JN132T harboring qnrB gene by agar dilution method; assay type: functional
How it was run: (§3)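 Transconjugants were made by conjugating a qnr/aac(6')-Ib-cr donor with azide-resistant E. coli J53. Selection used Trypticase soy agar with sodium azide 150 µg/ml and sulfamethoxazole 180 µg/ml. […] MICs were read by CLSI agar dilution (M7-A7) and interpreted per M100-S17.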

Klebsiella pneumoniae [25] = test: Antimicrobial activity against aac(6')-Ib-cr-positive Klebsiella pneumoniae JN132 harboring GyrA S83I, ParC S80I mutant, wild-type GyrB and qnrB genes by agar dilution method; assay type: functional; how it was run: as §2
Klebsiella pneumoniae [26] = test: Antimicrobial activity against aac(6')-Ib-cr-positive Klebsiella pneumoniae GZ40T harboring qnrB gene by agar dilution method
Klebsiella pneumoniae [27] = test: Antimicrobial activity against aac(6')-Ib-cr-positive Klebsiella pneumoniae JN41T harboring qnrB gene by agar dilution method; assay type: functional; how it was run: as §3
Klebsiella pneumoniae [28] = test: Antimicrobial activity against aac(6')-Ib-cr-negative Klebsiella pneumoniae SY22 harboring GyrA S83I, ParC S80I mutant, wild-type GyrB and qnrS genes by agar dilution method; assay type: functional; how it was run: as §1
Enterobacter cloacae [29] = test: Antimicrobial activity against aac(6')-Ib-cr-negative Enterobacter cloacae WH42T harboring qnrA gene by agar dilution method; assay type: functional
Klebsiella pneumoniae [30] = test: Antimicrobial activity against aac(6')-Ib-cr-negative Klebsiella pneumoniae SY22T harboring qnrS gene by agar dilution method; assay type: functional; how it was run: as §1
Enterobacter cloacae [31] = test: Antimicrobial activity against aac(6')-Ib-cr-negative Enterobacter cloacae GZ51 harboring qnrA gene by agar dilution method; assay type: functional
Enterobacter cloacae [32] = test: Antimicrobial activity against aac(6')-Ib-cr-positive Enterobacter cloacae FJ63 harboring GyrA S83I, GyrA D87A, ParC S80I mutant, wild-type GyrB and qnrS genes by agar dilution method; assay type: functional
Klebsiella pneumoniae [33] = test: Antimicrobial activity against aac(6')-Ib-cr-positive Klebsiella pneumoniae WH99T harboring qnrB gene by agar dilution method; assay type: functional; how it was run: as §3
Citrobacter freundii [34] = test: Antimicrobial activity against aac(6')-Ib-cr-positive Citrobacter freundii JN1 harboring GyrA T83I, ParC S80I mutant, wild-type GyrB and qnrA genes by agar dilution method; assay type: functional; how it was run: as §1
Escherichia coli [35] = test: Antimicrobial activity against aac(6')-Ib-cr-negative Escherichia coli PU12T harboring wild-type GyrA, GyrB, ParC and qnrS genes by agar dilution method; assay type: functional; how it was run: as §1
Enterobacter cloacae [36] = test: Antimicrobial activity against aac(6')-Ib-cr-negative Enterobacter cloacae GZ47T harboring qnrB gene by agar dilution method; assay type: functional
Klebsiella pneumoniae [37] = test: Antimicrobial activity against aac(6')-Ib-cr-positive Klebsiella pneumoniae JN41 harboring GyrA S83I, ParC S80I mutant, wild-type GyrB and qnrB genes by agar dilution method; assay type: functional; how it was run: as §2
Enterobacter cloacae [38] = test: Antimicrobial activity against aac(6')-Ib-cr-negative Enterobacter cloacae SH39T harboring qnrA gene by agar dilution method; assay type: functional
Enterobacter cloacae [39] = test: Antimicrobial activity against aac(6')-Ib-cr-negative Enterobacter cloacae GZ51T harboring qnrA gene by agar dilution method; assay type: functional
Enterobacter cloacae [40] = test: Antimicrobial activity against aac(6')-Ib-cr-negative Enterobacter cloacae FJ67T harboring qnrS gene by agar dilution method; assay type: functional
Escherichia coli [41] = test: Antimicrobial activity against aac(6')-Ib-cr-positive Escherichia coli FJ3T harboring wild-type GyrA, ParC, GyrB and qnrB genes by agar dilution method

## CO[C@@]1(NC(=O)Cc2cccs2)C(=O)N2C(C(=O)O)=C(COC(N)=O)CS[C@@H]21 [CEFOXITIN]
Citrobacter freundii [1]
  MIC: 2 mg/L (≈ 4.68 µM)
Citrobacter freundii [2]
  MIC: > 256 mg/L
Enterobacter cloacae [3]
  MIC: > 256 mg/L
Citrobacter freundii [4]
  MIC: 256 mg/L (≈ 599 µM)
Enterobacter cloacae [5]
  MIC: 4 mg/L (≈ 9.36 µM)
Klebsiella pneumoniae [6]
  MIC: 16 mg/L (≈ 37.4 µM)
Klebsiella pneumoniae [7]
  MIC: 256 mg/L (≈ 599 µM)
Klebsiella pneumoniae [8]
  MIC: 32 mg/L (≈ 74.9 µM)
Citrobacter freundii [9]
  MIC: 2 mg/L (≈ 4.68 µM)
Enterobacter cloacae [10]
  MIC: > 256 mg/L
Citrobacter freundii [11]
  MIC: 64 mg/L (≈ 150 µM)
Escherichia coli [12]
  MIC: 4 mg/L (≈ 9.36 µM)
Escherichia coli [13]
  MIC: 8 mg/L (≈ 18.7 µM)
Escherichia coli [14]
  MIC: 2 mg/L (≈ 4.68 µM)
Enterobacter cloacae [15]
  MIC: 4 mg/L (≈ 9.36 µM)
Citrobacter freundii [16]
  MIC: > 256 mg/L
Enterobacter cloacae [17]
  MIC: > 256 mg/L
Citrobacter freundii [18]
  MIC: > 256 mg/L
Enterobacter cloacae [19]
  MIC: 256 mg/L (≈ 599 µM)
Klebsiella pneumoniae [20]
  MIC: 256 mg/L (≈ 599 µM)
Citrobacter freundii [21]
  MIC: 2 mg/L (≈ 4.68 µM)
Citrobacter freundii [22]
  MIC: 8 mg/L (≈ 18.7 µM)
Enterobacter cloacae [23]
  MIC: 256 mg/L (≈ 599 µM)
Klebsiella pneumoniae [24]
  MIC: 64 mg/L (≈ 150 µM)
Klebsiella pneumoniae [25]
  MIC: 64 mg/L (≈ 150 µM)
Klebsiella pneumoniae [26]
  MIC: 2 mg/L (≈ 4.68 µM)
Klebsiella pneumoniae [27]
  MIC: 2 mg/L (≈ 4.68 µM)
Klebsiella pneumoniae [28]
  MIC: 8 mg/L (≈ 18.7 µM)
Enterobacter cloacae [29]
  MIC: 2 mg/L (≈ 4.68 µM)
Klebsiella pneumoniae [30]
  MIC: 4 mg/L (≈ 9.36 µM)
Enterobacter cloacae [31]
  MIC: > 256 mg/L
Enterobacter cloacae [32]
  MIC: 256 mg/L (≈ 599 µM)
Klebsiella pneumoniae [33]
  MIC: 64 mg/L (≈ 150 µM)
Citrobacter freundii [34]
  MIC: > 256 mg/L
Escherichia coli [35]
  MIC: 4 mg/L (≈ 9.36 µM)
Enterobacter cloacae [36]
  MIC: 32 mg/L (≈ 74.9 µM)
Klebsiella pneumoniae [37]
  MIC: 4 mg/L (≈ 9.36 µM)
Enterobacter cloacae [38]
  MIC: 4 mg/L (≈ 9.36 µM)
Enterobacter cloacae [39]
  MIC: 4 mg/L (≈ 9.36 µM)
Enterobacter cloacae [40]
  MIC: 4 mg/L (≈ 9.36 µM)
Escherichia coli [41]
  MIC: 2 mg/L (≈ 4.68 µM)
